According to ChEMBL document CHEMBL1154647, “Synthesis, spectral characterization and biological evaluation of phosphorylated derivatives of galanthamine” (Eur J Med Chem, 2010):
In brackets after ≈: the same amount, converted by molar mass.

Columns and labels:
Brain [1] = test: Antioxidant activity in Wistar rat brain assessed as catalase content; assay type: functional
Brain [2] = test: Antioxidant activity in Wistar rat brain assessed as reduction in glutathione content; assay type: functional, tissue-based
Procedure, shortened: (§1)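 Wistar rat brain was homogenised 1:40 (w/v) in 0.1 M phosphate buffer, pH 7.4, with 1 mM EDTA. Total glutathione (GSH + GSSG) and reduced GSH were assayed spectrophotometrically from optical density, using net rate against a standard-curve slope and intercept, times a dilution factor. Homogenate protein was measured by the Lowry method.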

Catalase = target: T1, Catalase (Rattus norvegicus, UniProt P04762); test: Inhibition of catalase in Wistar rat brain
T1 sequence (P04762 whole entry): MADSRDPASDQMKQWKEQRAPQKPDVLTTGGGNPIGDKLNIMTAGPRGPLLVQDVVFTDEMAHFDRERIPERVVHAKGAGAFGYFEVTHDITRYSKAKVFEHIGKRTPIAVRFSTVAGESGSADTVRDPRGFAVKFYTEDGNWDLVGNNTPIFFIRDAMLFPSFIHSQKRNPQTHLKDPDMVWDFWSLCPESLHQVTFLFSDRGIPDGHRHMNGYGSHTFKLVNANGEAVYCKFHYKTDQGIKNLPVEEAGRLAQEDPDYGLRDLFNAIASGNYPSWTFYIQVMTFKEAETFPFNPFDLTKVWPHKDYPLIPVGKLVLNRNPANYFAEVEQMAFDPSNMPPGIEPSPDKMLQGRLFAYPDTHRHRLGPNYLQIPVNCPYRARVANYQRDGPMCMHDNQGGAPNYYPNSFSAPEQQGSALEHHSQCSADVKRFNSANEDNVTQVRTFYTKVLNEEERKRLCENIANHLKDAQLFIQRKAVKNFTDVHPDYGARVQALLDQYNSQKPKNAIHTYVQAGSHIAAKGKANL

Brain [3] = test: Antioxidant activity in Wistar rat brain assessed as inhibition of lipid peroxidation; assay type: functional, tissue-based
Staphylococcus aureus [4] = test: Antibacterial activity against Staphylococcus aureus at 2 mg/mL after 18 hrs by disc diffusion assay; assay type: functional; settings: read-out: IZ
Procedure, shortened: (§2)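 Bacteria were grown in nutrient broth at 37 °C for 18 h on a rotary shaker at 150 rpm. Compounds were dissolved in DMF. Nutrient agar plates were dried at 35–36 °C for about 30 min, and test strains were spread on the surface. Discs were applied, and plates were inverted and incubated at 37 °C. A DMF blank was run.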

Escherichia coli [5] = test: Antibacterial activity against Escherichia coli at 1 mg/mL after 18 hrs by disc diffusion assay; assay type: functional; settings: read-out: IZ; procedure, shortened: as §2
Escherichia coli [6] = test: Antibacterial activity against Escherichia coli at 2 mg/mL after 18 hrs by disc diffusion assay; assay type: functional; settings: read-out: IZ; procedure, shortened: as §2
[7] = Inhibition of superoxide dismutase in Wistar rat brain; assay type: tissue-based
Brain [8] = test: Antioxidant activity in Wistar rat brain assessed as lipid peroxidation; assay type: functional, tissue-based
Staphylococcus aureus [9] = test: Antibacterial activity against Staphylococcus aureus after 18 hrs; assay type: functional
Klebsiella pneumoniae [10] = test: Antibacterial activity against Klebsiella pneumoniae at 1 mg/mL after 18 hrs by disc diffusion assay; assay type: functional; settings: read-out: IZ; procedure, shortened: as §2
Brain [11] = test: Antioxidant activity in Wistar rat brain assessed as superoxide dismutase content; assay type: functional
Klebsiella pneumoniae [12] = test: Antibacterial activity against Klebsiella pneumoniae at 2 mg/mL after 18 hrs by disc diffusion assay; assay type: functional; settings: read-out: IZ; procedure, shortened: as §2
Klebsiella pneumoniae [13] = test: Antibacterial activity against Klebsiella pneumoniae after 18 hrs; assay type: functional
Bacillus subtilis [14] = test: Antibacterial activity against Bacillus subtilis after 18 hrs; assay type: functional
Bacillus subtilis [15] = test: Antibacterial activity against Bacillus subtilis at 1 mg/mL after 18 hrs by disc diffusion assay; assay type: functional; settings: read-out: IZ; procedure, shortened: as §2
Brain [16] = test: Antioxidant activity in Wistar rat brain assessed as glutathione content; assay type: functional; procedure, shortened: as §1
Staphylococcus aureus [17] = test: Antibacterial activity against Staphylococcus aureus at 1 mg/mL after 18 hrs by disc diffusion assay; assay type: functional; settings: read-out: IZ; procedure, shortened: as §2
Escherichia coli [18] = test: Antibacterial activity against Escherichia coli after 18 hrs; assay type: functional
Bacillus subtilis [19] = test: Antibacterial activity against Bacillus subtilis at 2 mg/mL after 18 hrs by disc diffusion assay; assay type: functional; settings: read-out: IZ; procedure, shortened: as §2

Compound | Activity (Brain [1]) | EC50 (Brain [2]) | EC50 (Catalase) | EC50 (Brain [3]) | zone of inhibition at 2000 µg/mL (Staphylococcus aureus [4]) | zone of inhibition at 1000 µg/mL (Escherichia coli [5]) | zone of inhibition at 2000 µg/mL (Escherichia coli [6]) | EC50 [7] | Activity (Brain [8]) | MIC (Staphylococcus aureus [9]) | zone of inhibition at 1000 µg/mL (Klebsiella pneumoniae [10]) | Activity (Brain [11]) | zone of inhibition at 2000 µg/mL (Klebsiella pneumoniae [12]) | MIC (Klebsiella pneumoniae [13]) | MIC (Bacillus subtilis [14]) | zone of inhibition at 1000 µg/mL (Bacillus subtilis [15]) | Activity (Brain [16]) | zone of inhibition at 1000 µg/mL (Staphylococcus aureus [17]) | MIC (Escherichia coli [18]) | zone of inhibition at 2000 µg/mL (Bacillus subtilis [19])
COc1ccc2c3c1O[C@H]1C[C@@H](OP(=O)(OCCO)N(CCCl)CCCl)C=C[C@@]31CCN(C)C2 (stereo partly specified) | 291.27 µg/mL | 2.02 µg/mL (≈ 3.77 µM) | 2.21 µg/mL (≈ 4.13 µM) | 2.87 µg/mL (≈ 5.36 µM) | 5.02 mm | 1.57 mm | 3.18 mm | 1.98 µg/mL (≈ 3.7 µM) | 68.2 µg/mL | 0.42 µg/mL (≈ 0.784 µM) | 1.65 mm | 29.02 µg/mL | 4.76 mm | 0.57 µg/mL (≈ 1.06 µM) | 0.28 µg/mL (≈ 0.523 µM) | 1.63 mm | 4.67 µg/mL | 3.03 mm | 0.5 µg/mL (≈ 0.934 µM) | 4.89 mm
COc1ccc2c3c1O[C@H]1C[C@@H](OP(=O)(NCCO)Oc4ccc([N+](=O)[O-])cc4)C=C[C@@]31CCN(C)C2 (stereo partly specified) | 284.32 µg/mL | 1.08 µg/mL (≈ 2.03 µM) | 4.94 µg/mL (≈ 9.29 µM) | 2.81 µg/mL (≈ 5.29 µM) | 3.94 mm | 1.62 mm | 4.44 mm | 2.57 µg/mL (≈ 4.84 µM) | 72.5 µg/mL | 0.81 µg/mL (≈ 1.52 µM) | 2.43 mm | 29.37 µg/mL | 5.44 mm | 0.42 µg/mL (≈ 0.79 µM) | 0.21 µg/mL (≈ 0.395 µM) | 1.53 mm | 4.72 µg/mL | 1.59 mm | 0.44 µg/mL (≈ 0.828 µM) | 4.16 mm
COc1ccc2c3c1O[C@H]1C[C@@H](OP(=O)(Oc4ccc([N+](=O)[O-])cc4)SCCO)C=C[C@@]31CCN(C)C2 (stereo partly specified) | 288.58 µg/mL | 1.49 µg/mL (≈ 2.72 µM) | 4.25 µg/mL (≈ 7.75 µM) | 2.64 µg/mL (≈ 4.81 µM) | 4.91 mm | 3.62 mm | 4.38 mm | 1.55 µg/mL (≈ 2.83 µM) | 72.8 µg/mL | 0.29 µg/mL (≈ 0.529 µM) | 2.36 mm | 29.69 µg/mL | 5.01 mm | 0.36 µg/mL (≈ 0.656 µM) | 0.1 µg/mL (≈ 0.182 µM) | 1.81 mm | 4.77 µg/mL | 2.5 mm | 0.34 µg/mL (≈ 0.62 µM) | 3.06 mm
COc1ccc2c3c1O[C@H]1C[C@@H](OP(=O)(NCCO)N(CCCl)CCCl)C=C[C@@]31CCN(C)C2 (stereo partly specified) | 287.59 µg/mL | 1.03 µg/mL (≈ 1.93 µM) | 1.52 µg/mL (≈ 2.84 µM) | 1.42 µg/mL (≈ 2.66 µM) | 4.78 mm | 1.32 mm | 3.86 mm | 1.28 µg/mL (≈ 2.4 µM) | 72.3 µg/mL | 0.29 µg/mL (≈ 0.543 µM) | 1.47 mm | 29.86 µg/mL | 4.45 mm | 0.15 µg/mL (≈ 0.281 µM) | 0.11 µg/mL (≈ 0.206 µM) | 2.22 mm | 4.73 µg/mL | 1.47 mm | 0.35 µg/mL (≈ 0.655 µM) | 3.46 mm
COc1ccc2c3c1O[C@H]1C[C@@H](OP(=O)(NCCN)Oc4ccc([N+](=O)[O-])cc4)C=C[C@@]31CCN(C)C2 (stereo partly specified) | 295.92 µg/mL | 1.89 µg/mL (≈ 3.56 µM) | 1.81 µg/mL (≈ 3.41 µM) | 1.99 µg/mL (≈ 3.75 µM) | 5.09 mm | 1.02 mm | 3.73 mm | 1.91 µg/mL (≈ 3.6 µM) | 75.9 µg/mL | 0.75 µg/mL (≈ 1.41 µM) | 2.78 mm | 29.73 µg/mL | 6.11 mm | 0.38 µg/mL (≈ 0.716 µM) | 0.15 µg/mL (≈ 0.283 µM) | 1.93 mm | 5.06 µg/mL | 1.84 mm | 0.62 µg/mL (≈ 1.17 µM) | 4.91 mm
VITAMIN E [listing 1 of 2 here] | – | 0.99 µg/mL | 1.48 µg/mL | 1.22 µg/mL | – | – | – | 1.03 µg/mL | – | – | – | – | – | – | – | – | – | – | – | –
COc1ccc2c3c1O[C@H]1C[C@@H](OP(=O)(Oc4ccc([N+](=O)[O-])cc4)OP(=O)(O)O)C=C[C@@]31CCN(C)C2 (stereo partly specified) | 287.38 µg/mL | 2.15 µg/mL (≈ 3.78 µM) | 2.92 µg/mL (≈ 5.14 µM) | 3.33 µg/mL (≈ 5.86 µM) | 4.56 mm | 2.42 mm | 4.97 mm | 2.69 µg/mL (≈ 4.73 µM) | 72.2 µg/mL | 0.76 µg/mL (≈ 1.34 µM) | 1.88 mm | 29.55 µg/mL | 5.45 mm | 0.28 µg/mL (≈ 0.493 µM) | 0.19 µg/mL (≈ 0.334 µM) | 2.05 mm | 4.22 µg/mL | 2.38 mm | 0.46 µg/mL (≈ 0.809 µM) | 3.78 mm
O=C1O[C@H]([C@@H](O)CO)C(O)=C1O [ASCORBIC ACID] | 385.46 µg/mL | 0.98 µg/mL (≈ 5.56 µM) | – | 1.02 µg/mL (≈ 5.79 µM) | – | – | – | 0.99 µg/mL (≈ 5.62 µM) | 88.1 µg/mL | – | – | – | – | – | – | – | 31.34 µg/mL | – | – | –
O=C(N[C@H](CO)[C@H](O)c1ccc([N+](=O)[O-])cc1)C(Cl)Cl [CHLORAMPHENICOL] | – | – | – | – | 3.08 mm | 2.02 mm | 3.27 mm | – | – | 0.2 µg/mL (≈ 0.619 µM) | 3.62 mm | – | 4.02 mm | 0.13 µg/mL (≈ 0.402 µM) | 0.15 µg/mL (≈ 0.464 µM) | 1.02 mm | – | 2.67 mm | 0.25 µg/mL (≈ 0.774 µM) | 2.99 mm
VITAMIN E [listing 2 of 2 here] | 403 µg/mL | – | – | – | – | – | – | – | 82.8 µg/mL | – | – | 32.3 µg/mL | – | – | – | – | 43.6 µg/mL | – | – | –
